In ChEMBL document CHEMBL4732199, “Potent and orally bioavailable CDK8 inhibitors: Design, synthesis, structure-activity relationship analysis and biological evaluation” (Eur J Med Chem, 2021):

Assays:
[1] = tested on: MV4-11; test: Growth inhibition of human MV4-11 cells after 72 hrs by resazurin staining based assay; format: functional
Summary of the method: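 MV4-11 leukaemia cells grown in medium with 10% FBS at 37 °C, 5% CO2. Growth was read by a 72-h resazurin viability assay. GI50 was obtained by nonlinear regression and reported as mean ± standard deviation of at least two replicates.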

[2] = target: CDK8/Cyclin C (Homo sapiens, UniProt P49336); test: Inhibition of CDK8/cyclin C (unknown origin) using RBER-IRStide as substrate incubated for 60 mins in presence of [gamma33P]ATP by scintillation counting method; format: protein-complex assay
CDK8/Cyclin C, sequence (P49336 whole entry): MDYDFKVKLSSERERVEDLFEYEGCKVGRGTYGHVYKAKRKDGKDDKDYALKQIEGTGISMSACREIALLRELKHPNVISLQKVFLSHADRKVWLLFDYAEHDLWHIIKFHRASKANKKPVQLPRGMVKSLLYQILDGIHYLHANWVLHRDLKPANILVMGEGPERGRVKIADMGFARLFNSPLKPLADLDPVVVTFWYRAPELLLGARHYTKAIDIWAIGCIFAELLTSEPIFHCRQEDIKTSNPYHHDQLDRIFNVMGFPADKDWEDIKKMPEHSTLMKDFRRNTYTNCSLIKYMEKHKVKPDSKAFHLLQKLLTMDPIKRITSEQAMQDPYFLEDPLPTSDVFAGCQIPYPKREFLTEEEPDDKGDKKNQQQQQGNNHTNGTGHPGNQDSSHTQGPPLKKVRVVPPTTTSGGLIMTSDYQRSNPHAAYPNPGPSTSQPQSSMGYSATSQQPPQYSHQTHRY
CDK8/Cyclin C, sequence (P24863 whole entry, further chain): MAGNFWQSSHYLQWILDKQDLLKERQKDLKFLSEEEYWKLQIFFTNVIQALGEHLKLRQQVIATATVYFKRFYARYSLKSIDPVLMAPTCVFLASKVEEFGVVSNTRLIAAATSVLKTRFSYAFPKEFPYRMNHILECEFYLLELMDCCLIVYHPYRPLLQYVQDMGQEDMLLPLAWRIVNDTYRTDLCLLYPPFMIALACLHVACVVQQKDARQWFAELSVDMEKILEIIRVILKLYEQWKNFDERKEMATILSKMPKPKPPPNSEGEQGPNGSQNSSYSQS

Row | SMILES | GI50 [1] [nM] | Ki [2] [nM]
1 | O=C1NCCC12CCN(c1c(Cl)cncc1-c1cccc3c1oc1ccccc13)CC2 | 6680 | 16
2 | Cn1cc2c(-c3cncc(Cl)c3N3CCC4(CCNC4=O)CC3)cccc2n1 | 5260 | 52
3 | CNC(=O)c1ccn(-c2c(Cl)cncc2-c2ccc(-c3cnn(C)c3)cc2)c1 | 35000 | 2030
4 | O=C1NCCC12CCN(c1c(Cl)cncc1-c1cccc3cnccc13)CC2 | 62300 | 52
5 | O=C1NCCC12CCN(c1c(Cl)cncc1-c1cccc3ccncc13)CC2 | 64200 | 3140
6 | O=C1NCCC12CCN(c1c(Cl)cncc1-c1c[nH]c3ncccc13)CC2 | 7820 | 50
7 | Cn1ncc2c(-c3cncc(Cl)c3N3CCC4(CCNC4=O)CC3)cccc21 | 27700 | 458
8 | O=C1NCCC12CCN(c1c(Cl)cncc1-c1cccc3ncccc13)CC2 | 3650 | 22
9 | Cn1cc(-c2ccc(-c3cncc(Cl)c3-n3ccc(C(N)=O)c3)cc2)cn1 | 9580 | 1090
10 | O=C1NCCC12CCN(c1c(Cl)cncc1-c1cccc3[nH]ccc13)CC2 | 1910 | 19

More lines, now with the values ahead:

Row | GI50 [1] [nM] | Ki [2] [nM] | SMILES
11 | 710 | 22 | Cc1ccc(-c2cncc(Cl)c2N2CCC3(CCNC3=O)CC2)c2ccccc12
12 | 29200 | 48 | O=C1NCCC12CCN(c1c(Cl)cncc1-c1coc3ccccc13)CC2
13 | 30600 | 58 | O=C1NCCC12CCN(c1c(Cl)cncc1-c1cn(Cc3ccccc3)c3ncccc13)CC2
14 | 6840 | 156 | O=C1NCCC12CCN(c1c(Cl)cncc1-c1cc3ccccc3[nH]1)CC2
15 | 840 | 42 | O=C1NCCC12CCN(c1c(Cl)cncc1-c1cnn(-c3ccccc3)c1)CC2
